Measurements pooled from the literature.
Protocols differ between the studies behind these lines.
Target: Casein kinase I isoform gamma-3 (CSNK1G3, Homo sapiens, UniProt Q9Y6M4)

| SMILES | assay | conditions | endpoint | result |
| --- | --- | --- | --- | --- |
| Cc1ccc(NC(=O)c2ccnc(C(F)(F)F)c2)cc1-c1cc(OCCO)nc(N2CCOCC2)c1 | binding | 1 µM | remaining binding | 100% |
| Cc1cc(O)c(-c2ccc([C@@H](C)CN(C)C)cc2)c2c1[nH]c(=O)c1sccc12 | enzyme activity, inhibitor | 0.1 µM | inhibition | -4.11% |
| C=CC(=O)N1CCC([C@@H]2CCNc3c(C(N)=O)c(-c4ccc(Oc5ccccc5)cc4)nn32)CC1 | enzyme activity, inhibitor | 1 µM | inhibition | 0% |
| COc1ccc2[nH]c3c4[nH]c5ccc(OC)cc5c4c4c(c3c2c1)C(=O)NC4=O | binding | 1 µM | remaining binding | 100% |
| N#Cc1ccc2nc(Nc3ccc(N4CCOCC4)c(Cl)c3)[nH]c2c1 | thermal stability, DSF | 30 µM | ΔTm | 3.3 °C |
| CCCCC(=O)Nc1ccc(-c2ccc3ncn(CCC)c(=O)c3c2)cn1 | binding, competition with immobilised ligand | 0.5 µM | remaining binding | 85% |
| CO[C@@H]1[C@H](N(C)C(=O)c2ccccc2)C[C@H]2O[C@]1(C)n1c3ccccc3c3c4c(c5c6ccccc6n2c5c31)C(=O)NC4 | enzyme activity, inhibitor | 1 µM | inhibition | 0% |
| C1=C/COCc2cc(ccc2OCCN2CCCC2)Nc2nccc(n2)-c2cccc(c2)COC/1 | cell-free assay | 0.1 µM | remaining signal | 100% |
